Measurements: ChEMBL document CHEMBL1132620, “Piperazine imidazo[1,5-a]quinoxaline ureas as high-affinity GABAA ligands of dual functionality” (J Med Chem, 1999)
Active and inactive are the calls of the source. The calls are words filed in the database; no cut-off is given here.

Assays:
[1] = organism: Mus musculus; assay: Ability to antagonize the muscle relaxation effect in mice caused by a benzodiazepine full agonist, triazolam.; type: functional
In short: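 Muscle relaxation induced by triazolam; test compound and triazolam given separately, traction scored 30 min after dosing; ED50 for blocking the relaxant effect.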

[2] = system: Mus musculus; assay: In vivo efficacy is evaluated by percent control of cerebellar GMP levels in (drug+stress) treated mice/mice under stress; type: functional; set-up: concentration or dose not given beside the values
In short: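 Male CF-1 mice given drug orally in vehicle 122 before electric footshock stress, controls given vehicle (1 mL/100 g); killed 30 min after treatment; cerebellum homogenized in 1% perchloric acid, iced 30 min, boiled 5 min, spun 17000g 20 min; supernatant cGMP by radioimmunoassay, expressed as % of stress control.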

[3] = target: T1, GABA-A receptor; anion channel (Rattus norvegicus) (UniProt O09028+P15431+P18506+P18508+P19969+P20236+P23574+P23576+P28471+P28473+P30191+P62813+P63079+P63138+Q91ZM7+Q9ES14); assay: (§1) Displacement of [3H]flunitrazepam from GABA-A benzodiazepine receptor of rat cortical membranes; type: cell membranes; set-up: concentration or dose not given beside the values; conditions: Membrane, concentration not given here
In short: (§2)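 Rat membranes incubated 60 min at 4 °C with [3H]flunitrazepam, 50 µg membrane protein and graded test drug in 200 µL containing NaCl, 10 mM Hepes/Tris pH 7.4 and 1 mM MgCl2; bound ligand separated by rapid filtration on GF/B; mean affinity, SE ≤10% of mean.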

[4] = target: T2, GABA-A receptor; alpha-1/beta-2/gamma-2 (Homo sapiens) (UniProt P14867+P47870+P18507); assay: (§3) In vitro GABA-mediated chloride current in A293 cells expressing GABA-A benzodiazepine receptor alpha-1-beta-2-gamma-2 subunits at 5 uM; type: functional, cell-based; conditions: HEK293
[5] = target: T1, GABA-A receptor; anion channel (Rattus norvegicus); assay: Shift in [35S]TBPS binding to GABA-A Benzodiazepine receptor of rat brain membrane
[6] = target: T2, GABA-A receptor; alpha-1/beta-2/gamma-2 (Homo sapiens); assay: as §3; type: functional, cell-based; conditions: HEK293; remark: listed apart in the source
[7] = target: GABA-A receptor; anion channel; assay: as §1; type: cell membranes, Membrane; in short: as §2
[8] = system: Rattus norvegicus; assay: In vivo efficacy evaluated for ability to antagonize metrazole induced clonic convulsions in rat after ip injection; type: functional
[9] = system: Mus musculus; assay: In vivo acute electroshock physical dependence activity in mice; Active; type: functional, organism-based
[10] = system: Mus musculus; assay: In vivo acute electroshock physical dependence activity in mice; Not active.; type: functional, organism-based

SMILES	ED50 [1]	Control [2]	inhibition [3]	Change in Cl- current [4]	Shift [5]	Change in Cl- current [6]	Ki [7]	ED50 [8]	Acute electroshock activity [9]	Acute electroshock activity [10]
C[C@@H]1CN(C(=O)N2Cc3c(C(=O)OC(C)(C)C)ncn3-c3ccc(Cl)cc32)CCN1	27.5 mg/kg	57%	75%	0.6	0.01	0	5.96 nM	3.7 mg/kg	–	–
C[C@@H]1CN(C(=O)N2Cc3c(C(=O)OC(C)(C)C)ncn3-c3ccc(C(F)(F)F)cc32)CCN1	> 30 mg/kg	88%	30%	1	0.6	1	23.2 nM	8.9 mg/kg	–	–
Cc1ccc2c(c1)N(C(=O)N1C[C@@H](C)N[C@H](C)C1)Cc1c(C(=O)OC(C)(C)C)ncn1-2	–	49%	22%	0.7	0.1	0.05	5.17 nM	6.3 mg/kg	–	–
C[C@@H]1CN(C(=O)N2Cc3c(C(=O)OC(C)(C)C)ncn3-c3ccccc32)C[C@H](C)N1	> 30 mg/kg	94%	82%	0.5	-0.018	0	3.04 nM	> 50 mg/kg	–	–
C[C@@H]1CN(C(=O)N2Cc3c(C(=O)OC(C)(C)C)ncn3-c3ccc(C(F)(F)F)cc32)C[C@H](C)N1C	21.8 mg/kg	–	17%	–	0.26	0.81	31.4 nM	6.2 mg/kg	Active	–
C[C@H]1CN(C(=O)N2Cc3c(C(=O)OC(C)(C)C)ncn3-c3ccc(Cl)cc32)CCN1	> 30 mg/kg	56%	74%	0.8	0.12	0.1	6.71 nM	1.2 mg/kg	Active	–
C[C@@H]1CN(C(=O)N2Cc3c(C(=O)OC(C)(C)C)ncn3-c3ccc(C(F)(F)F)cc32)C[C@@H](C)N1	> 30 mg/kg	92%	24%	0.7	0.68	0.8	37.1 nM	4.4 mg/kg	–	–
Cc1ccc2c(c1)N(C(=O)N1CCN[C@@H](C)C1)Cc1c(C(=O)OC(C)(C)C)ncn1-2	> 30 mg/kg	55%	32%	1.1	0.59	0.4	17.9 nM	25 mg/kg	Active	–
CC(C)(C)OC(=O)c1ncn2c1CN(C(=O)N1CC3CC1CN3)c1cc(Cl)ccc1-2 (stereo not drawn)	–	–	4%	0.3	0.33	0.5	30.1 nM	> 50 mg/kg	–	inactive
CC(C)(C)OC(=O)c1ncn2c1CN(C(=O)N1CCN(c3ccccn3)CC1)c1cc(Cl)ccc1-2	> 30 mg/kg	–	3.4%	0.35	0.32	0.83	15.1 nM	> 50 mg/kg	Active	–
CC1(C)CN(C(=O)N2Cc3c(C(=O)OC(C)(C)C)ncn3-c3ccc(Cl)cc32)CC(C)(C)N1	> 30 mg/kg	40%	47%	–	0.77	1.14	3.2 nM	3.7 mg/kg	Active	–
CCCC(=O)O.CCN1[C@H](C)CN(C(=O)N2Cc3c(C(=O)OC(C)(C)C)ncn3-c3ccc(Cl)cc32)C[C@@H]1C	> 30 mg/kg	88%	84%	0.94	0.15	0.5	10.5 nM	3.7 mg/kg	–	inactive
CC1CNCC(C)N1C(=O)N1Cc2c(C(=O)OC(C)(C)C)ncn2-c2ccc(F)cc21 (stereo not drawn)	> 30 mg/kg	100%	69%	0.72	0.02	0	3.45 nM	10.5 mg/kg	–	–
C[C@@H]1CN(C(=O)N2Cc3c(C(=O)OC(C)(C)C)ncn3-c3cccc(Cl)c32)C[C@H](C)N1C	> 30 mg/kg	102%	49%	–	0.22	0.71	56.3 nM	> 50 mg/kg	–	inactive
Cc1ccc2c(c1)N(C(=O)N1CCN[C@H](C)C1)Cc1c(C(=O)OC(C)(C)C)ncn1-2	17.3 mg/kg	59%	51%	0.8	0.19	0.1	5.47 nM	2.7 mg/kg	–	–
CN1CCN(C(=O)N2Cc3c(C(=O)OC(C)(C)C)ncn3-c3ccc(Cl)cc32)CC1(C)C	> 30 mg/kg	–	11%	1.1	0.21	0.5	4.35 nM	35.3 mg/kg	–	inactive
C[C@H]1NCCN(C(=O)N2Cc3c(C(=O)OC(C)(C)C)ncn3-c3ccc(Cl)cc32)[C@H]1C	> 30 mg/kg	70%	78%	0.7	0.27	0	2.34 nM	0.7 mg/kg	Active	–
CC1CN(C(=O)N2Cc3c(C(=O)OC(C)(C)C)ncn3-c3ccc(Cl)cc32)CCN1 (stereo not drawn)	> 30 mg/kg	–	68%	0.5	0.18	0.17	4.48 nM	8.8 mg/kg	Active	–
CC(=O)N1[C@H](C)CN(C(=O)N2Cc3c(C(=O)OC(C)(C)C)ncn3-c3ccc(Cl)cc32)C[C@@H]1C	> 30 mg/kg	–	22%	–	0.94	0.79	4.66 nM	14.8 mg/kg	Active	–
CC(C)(C)OC(=O)c1ncn2c1CN(C(=O)N1CCN(C3CC3)CC1)c1cc(Cl)ccc1-2	> 30 mg/kg	–	24%	0.42	0.76	0.75	5.39 nM	12.5 mg/kg	–	inactive
C[C@@H]1CN(C(=O)N2Cc3c(C(=O)OC(C)(C)C)ncn3-c3ccc(F)cc32)C[C@H](C)N1C	21.8 mg/kg	77%	29%	1	0.44	-0.1	2.69 nM	35.3 mg/kg	–	–
C[C@@H]1CN(C(=O)N2Cc3c(C(=O)OC(C)(C)C)ncn3-c3ccc(F)cc32)C[C@H](C)N1	> 30 mg/kg	74%	95%	0.5	-0.14	0	1.04 nM	35.3 mg/kg	–	–
C[C@H]1CN(C(=O)N2Cc3c(C(=O)OC(C)(C)C)ncn3-c3ccc(C(F)(F)F)cc32)CCN1	> 30 mg/kg	82%	21%	0.8	0.54	0.7	42.8 nM	25 mg/kg	–	inactive
C[C@H]1CN(C(=O)N2Cc3c(C(=O)OC(C)(C)C)ncn3-c3ccc(C(F)(F)F)cc32)C[C@H](C)N1	> 30 mg/kg	–	–	0.5	0.41	1	277 nM	39.7 mg/kg	Active	–
C[C@@H]1CN(C(=O)N2Cc3c(C(=O)OC(C)(C)C)ncn3-c3ccc(Cl)cc32)C[C@H](C)N1CC(F)(F)F	> 30 mg/kg	–	19%	0.5	0.67	0	37.8 nM	42 mg/kg	–	inactive
C[C@@H]1CN(C(=O)N2Cc3c(C(=O)OC(C)(C)C)ncn3-c3ccc(Cl)cc32)C[C@H](C)N1S(C)(=O)=O.ClCCl	> 30 mg/kg	–	8%	–	0.76	0.9	4.18 nM	> 50 mg/kg	–	inactive
CC(C)(C)OC(=O)c1ncn2c1CN(C(=O)N1CCN(CC(F)(F)F)CC1)c1cc(Cl)ccc1-2	> 30 mg/kg	–	10%	0.8	0.81	1	10.9 nM	> 50 mg/kg	–	inactive
CC1(C)CN(C(=O)N2Cc3c(C(=O)OC(C)(C)C)ncn3-c3ccc(Cl)cc32)CCN1	> 30 mg/kg	–	13%	0.33	-0.01	0	3.03 nM	> 50 mg/kg	–	inactive
